Assay results collected from several papers.
Protocols differ between the studies behind these lines.
Cell line: LNCaP
Effect on: cell growth or viability

COc1ccc2c(N(C)c3ccc(/C(C)=N/OCCN)cc3)c3c(Cl)coc3nc2c1
IC50 (trypan blue; 72 h): 0.235 µM

CC(C)C[C@H](NC(=O)[C@H](Cc1ccccc1)NC(=O)c1cnccn1)B(O)O
IC50 (ATP luminescence): 0.019 µM

O=C(O)/C=C/c1cccc(C(c2c[nH]c3ccccc23)c2c[nH]c3ccccc23)c1
IC50 (MTT; 48 h): 43 µM

C[C@]12CC[C@H](O)CC1=CC[C@@H]1[C@@H]2CC[C@]2(C)C(n3cnc4ccccc43)=CC[C@@H]12
IC50 (XTT; 7 days): 2.6 µM

CC(=O)O[C@@]12CO[C@@H]1C[C@H](O)[C@@]1(C)C(=O)[C@H](O)C3=C(C)[C@@H](OC(=O)[C@H](O)[C@@H](NC(=O)OC(C)(C)C)c4ccccc4)C[C@@](O)([C@@H](OC(=O)c4ccccc4)[C@H]21)C3(C)C
IC50 (trypan blue): 0.001 µM

CC(O)(CS(=O)(=O)c1ccc(F)cc1)C(=O)Nc1ccc(C#N)c(C(F)(F)F)c1 (stereo not shown)
IC50 (XTT; 7 days): 4.6 µM

O=C(CCCCCCC(=O)Nc1ccccc1)NO
GI50 (MTT; 72 h): 5.2 µM

COC1=CC(=O)N(C(=O)[C@@H](CCC(Cl)(Cl)Cl)NC(=O)C(C)(C)C)[C@@H]1CCC(Cl)Cl
IC50 (resazurin; 96 h): 6.9 µM

C[C@]12CC[C@H](O)CC1=CC[C@@H]1[C@@H]2CC[C@]2(C)C(c3cccnc3)=CC[C@@H]12
GI50 (MTT): 11.2 µM

COc1cc(C(=O)c2csc(-c3ccccc3)n2)cc(OC)c1OC
IC50 (SRB; 96 h): 0.028 µM

O=C(O)C(c1c[nH]c2ccccc12)c1c[nH]c2ccccc12
inhibition (MTT; 100 µM, 48 h): 34%

O=C(CCCCCCC(=O)Nc1ccc(CCF)cc1)NO
GI50 (MTT; 72 h): 4.8 µM

FC(F)(F)c1ccc(C(c2c[nH]c3ccccc23)c2c[nH]c3ccccc23)cc1
inhibition (MTT; 20 µM, 48 h): 97%

COc1cc(Nc2nccc(-c3cnn4nc(OC)ccc34)n2)cc(C(F)(F)F)c1
IC50 (ATP luminescence): 0.47 µM

CNC(=O)c1ccc(N2C(=S)N(c3ccc(C#N)c(C(F)(F)F)c3)C(=O)C2(C)C)cc1F
GI50 (MTT): 13.7 µM

Cn1cc(C(c2ccc(C(=O)O)cc2)c2cn(C)c3ccccc23)c2ccccc21
IC50 (MTT; 48 h): 36 µM
